In ChEMBL document CHEMBL1123492, “Carboxyl-modified amino acids and peptides as protease inhibitors” (J Med Chem, 1986) one finds Km data, which are given here for two compounds.

For data set [1], the system named is NCC(=O)NC(Cc1ccccc1)C(=O)Nc1ccc([N+](=O)[O-])cc1. The experiment in a line: Michaelis constant against Dipeptidyl aminopeptidase 1. A digest of the protocol:
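Cathepsin C diluted 1:200 daily in ice-cold 50 mM citrate pH 5 with 10 mM cysteamine. Gly-Phe p-nitroanilide hydrolysis at 37 °C read at 405 nm (Δε 9900 M⁻¹ cm⁻¹), started by adding substrate to prewarmed enzyme/inhibitor. Irreversible inhibition: enzyme preincubated with varied inhibitor levels, aliquots diluted into substrate over time. k_app from ln(% activity) vs time; Ki and k2 from 1/k_app vs 1/[I].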

Data set [2] is described as follows: Michaelis constant against leucine aminopeptidase-C.
The nature of data set [3]: Michaelis constant against Leucine aminopeptidase-M.

Regarding “Dipeptidyl peptidase 1 (Homo sapiens), P53634”, the Km (in general, the concentration of substrate that gives half-maximal velocity) in data set [1] worked out at 3100 µM.
Consider `CC(C)C[C@H](N)C(=O)Nc1ccc([N+](=O)[O-])cc1`, for which the Km in data set [2] came out at 2100 µM; in data set [3], 600 µM.
